# From PubChem BioAssay
# HTRA1 inhibitor: HTRA1 serine protease inhibitors, primary screen, biochemical, fluorescence polarization, HTS | 0.5% of 340,000 active | recombinant HTRA1, FP-rhodamine activity-based probe | AID 504803, 2011 | Q92743 | inhibition, % at 5.96 µM; in the data active means inhibition above about 36%;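 further: 0% = enzyme with DMSO and 100% = wells lacking enzyme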
# Target sequence (Q92743 whole entry, looked up): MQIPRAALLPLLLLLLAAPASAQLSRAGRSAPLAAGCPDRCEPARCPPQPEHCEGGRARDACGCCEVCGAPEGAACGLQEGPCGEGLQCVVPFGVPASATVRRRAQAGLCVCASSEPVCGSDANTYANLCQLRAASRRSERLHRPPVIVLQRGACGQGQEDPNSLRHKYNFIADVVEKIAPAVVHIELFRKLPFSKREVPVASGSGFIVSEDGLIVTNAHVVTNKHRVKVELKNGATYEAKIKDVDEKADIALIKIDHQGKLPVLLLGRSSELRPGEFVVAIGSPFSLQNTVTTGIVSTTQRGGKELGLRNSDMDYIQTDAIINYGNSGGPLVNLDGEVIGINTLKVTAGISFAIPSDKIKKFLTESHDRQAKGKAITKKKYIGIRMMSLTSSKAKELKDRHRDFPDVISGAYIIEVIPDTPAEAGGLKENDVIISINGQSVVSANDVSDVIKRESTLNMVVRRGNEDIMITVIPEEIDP
# TCR CD3 inh: inhibitors of human TCR-CD3 interaction, primary screen, biochemical, fluorescence, TAMRA-labeled TCR probe. 0.37% of 360,000 active. inhibition, % at 9.4 µM. AID 651800, 2012; in the data active means inhibition above about 19%;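 further: recombinant mutant TCR 2C K166C tagged with TAMRA read by polarization; 0% = receptor in buffer alone and 100% = receptor with positive control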
# PAD4 inh: human PAD4 inhibitors, primary screen, biochemical, fluorescence polarization, 1536-well format; Protein-arginine deiminase type-4 (Homo sapiens), Q9UM07; recombinant PAD4, RCA probe fluorescence polarization; inhibition, % at 6.36 µM; 0.41% of 330,000 active; AID 485272, 2010;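 active means percent inhibition above a cutoff equal to the mean of all tested compounds plus 3 SD, cut at about 15% in these data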;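 further: 0% = PAD4 with RCA probe and DMSO and 100% = probe without PAD4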
# SIAE primary: human SIAE inhibitors, primary screen, biochemical, fluorescence polarization, FP-Rh probe, 1536-well HTS; SIAE FP-Rh probe binding; inhibition, % at 9.66 µM; 0.69% of 370,000 active; AID 1053197, 2014;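 active means inhibition above a cutoff: mean of compounds within the control limits plus 3 SD of those, cut at about 17% in these data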;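 further: 0% = plate median of compound wells and 100% = probe without SIAE protein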
# mABHD4 FP: ABHD4 inhibitors, primary screen, biochemical, fluorescence polarization, mouse. AID 720543, 2013. 0.54% of 370,000 active. purified mABHD4, FP-Rh probe fluorescence polarization. inhibition, % at 8.92 µM;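 active means inhibition exceeding the mean over every tested compound plus 3 SD, cut at about 30% in these data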;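 further: 0% = plate median of compound wells and 100% = S159A mutant with DMSO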
#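 Test system: mouse ABHD4 enzyme, wild type. Reagent: FP-Rh fluorescent activity-based probe, added after compound pre-incubation. Timing: pre-incubation 45 min, probe exposure 60 min, at 25 °C. Technique: FP readout, ex 525 nm / em 598 nm. Benchmarks: high control S159A mutant with DMSO, low control median of compound wells.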
# TDP2 inh: human TDP2 enzyme inhibitors, primary screen, biochemical, epi absorbance, recombinant enzyme; T5PNP hydrolysis, p-nitrophenol absorbance 415 nm; Tyrosyl-DNA phosphodiesterase 2 (Homo sapiens), O95551; 0.34% of 370,000 active; AID 720702, 2013; inhibition, % at 12.8 µM;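 active means inhibition above the mean of all tested compounds plus 3 SD, set per campaign, cut at about 25% in these data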;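 further: 0% = DMSO with enzyme and 100% = buffer with substrate but no TDP2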
#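 Test system: Human TDP2 enzyme | Reagent: 5 mM T5PNP | Compound dosing: 12.8 µM single point, 1% DMSO | Incubation: Enzyme reaction with compound for 2 h at 37 °C | Technique: p-Nitrophenol epi absorbance | Read-out: % inhibition relative to enzyme-containing and enzyme-free wells | Benchmarks: High control without enzyme, low control DMSO plus TDP2 | Replicates: Singlicate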
# HTRA1 conf: HTRA1 protease inhibitors, retest, confirmation, biochemical, fluorescence polarization | recombinant HTRA1, FP-rhodamine activity-based probe | shares compounds with HTRA1 inhibitor | inhibition, % at 5.96 µM | 66% of 1,600 active;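 active means mean inhibition over three repeats above a set limit taken from the earlier primary screen, cut at about 37% in these data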;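 further: 0% = HTRA1 with DMSO and 100% = wells lacking HTRA1; inhibitors block probe binding so polarization drops and inhibition rises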
# Numbers without * were called inactive; / = no result shown. Shown are actives, neighbours in structure and some others; about 2% of the full set was active somewhere.
SMILES,HTRA1 inhibitor,TCR CD3 inh,PAD4 inh,SIAE primary,mABHD4 FP,TDP2 inh,HTRA1 conf
O=C(NN=C1CCN(Cc2ccccc2)CC1)c1cc(Br)ccc1O,40*,13,1,11,9,-8,13
Cc1[nH][nH]c(=O)c1C(c1ccc(-c2ccc(Cl)c(Cl)c2)o1)c1c(C)[nH][nH]c1=O,40*,1,1,21*,17,64*,37*
COc1cc(NCCCCCCN)c2ncccc2c1OC,38*,14,/,7,40*,52*,39*
Cc1ccc(C(=O)Nc2ccc(Cl)cc2C(F)(F)F)c(Cl)c1,-1,10,3,1,-1,-4,/
CC1C(=O)c2ccccc2CC1C(=O)O (centres undefined),4,3,/,-1,2,2,/
O=[N+]([O-])c1ccc(N/N=C/c2cccc(O)c2O)cc1,64*,-3,1,12,21,-15,46*
Cc1cc(N/N=C/c2ccc(O)cc2O)nc(N2CCOCC2)n1,-2,1,-3,10,2,21,/
Cc1cccc(NC(=O)CSc2nnc(-c3ccco3)c(-c3ccco3)n2)c1C,50*,/,-8,/,/,/,14
COc1ccc2c(c1)NC(C)(C)C=C2C,46*,4,4,11,14,-7,5
CCCC(=O)NC(c1cccs1)c1cc([N+](=O)[O-])c2cccnc2c1O (centres undefined),36*,0,-4,8,12,5,51*
Cc1ncc(CO)c(/C=N/NC(=O)c2ccc(Br)cc2)c1O,/,/,0,/,/,/,/
O=C(Nc1ccc(N2CCCC2)cc1)c1cc(Cl)ccc1Cl,59*,7,-3,7,2,0,6
CCOC(=O)c1c2c(n(-c3ccc(OC)cc3)c1C)C(=O)C(=O)c1ccccc1-2,47*,/,/,/,/,/,45*
CC(C)NCCOc1cccc(Br)c1,4,0,-2,1,3,6,/
c1ccc2[nH]c(-c3cnco3)cc2c1,1,0,-16,9,1,6,/
Cc1ccc2cc(C3C(C#N)=C(N)Oc4c3ccc3cccnc43)c(=O)[nH]c2c1 (centres undefined),79*,/,2,/,/,/,58*
CCCCC(=O)NC(c1ccccc1)c1ccc2cccnc2c1O (centres undefined),39*,-7,2,14,5,-9,57*
Cc1cc(/C=C2\SC(=O)NC2=O)c(C)n1-c1ccc(N2CCOCC2)cc1,2,5,-5,0,4,-4,/
COc1ccccc1-c1cc(NC=O)c2ncc(-c3cccc(C(F)(F)F)c3)n2c1,/,-3,/,-5,1,14,/
O=c1cc(-c2ccc(O)c(-c3c(O)cc(O)c4c(=O)cc(-c5ccc(O)cc5)oc34)c2)oc2cc(O)cc(O)c12,40*,8,-4,-30,-76,0,76*
Cc1cc(=O)[nH]c(-n2[nH]c(C)cc2=O)n1,5,1,-1,4,-1,6,/
COc1cccc2c(N/N=C/c3ccc(O)c(O)c3)cc(C)nc12,47*,5,2,-3,15,-18,77*
O=C(CNC(=O)c1ccc(Br)cc1)N/N=C/c1cccnc1,-1,-1,-2,0,-4,1,/
Cc1[nH]n(-c2ccc(Cl)cc2)c(=O)c1C(=O)c1ccccc1,8,-10,-6,-6,-4,-2,/
CCCc1ccc(O)c(N=Cc2cc(Br)cc(OCC)c2O)c1,41*,-5,-5,-2,18,-13,55*
SMILES,HTRA1 inhibitor,TCR CD3 inh,PAD4 inh,SIAE primary,mABHD4 FP,TDP2 inh,HTRA1 conf
Cc1ccc(S(=O)(=O)Nc2ccccc2C(C(=O)OC(C)(C)C)C(=O)OC(C)(C)C)cc1,/,1,/,3,4,-2,/
CCN1C(=O)c2cccc3c(S(=O)(=O)N(C(C)=O)c4ccc(OC(C)=O)cc4)ccc1c23,1,-5,14,-1,1,1,/
CCc1nc2ccc(C(=O)NCCc3ccccn3)cn2c1N(C)Cc1cccs1,/,11,/,-3,-1,1,/
Cc1ccc(N=Cc2cc(Cc3ccccc3Cl)cc([N+](=O)[O-])c2O)c(O)c1,71*,/,-5,/,/,/,65*
Cc1ccc2nc3n(c(=O)c2c1)-c1ccccc1C(=O)NC3CC(C)C (centres undefined),/,-6,/,-4,3,-3,/
Oc1c(Br)cc(Br)c2cccnc12,58*,-6,/,27*,28,7,59*
O=C(OC1CCOC1=O)c1ccc(Cl)c(S(=O)(=O)N2CCOCC2)c1 (centres undefined),3,6,2,-7,0,-5,/
COc1cccc(C(O)c2nc(-c3cc(F)cc(F)c3)cs2)c1 (centres undefined),/,-4,/,-1,-14,3,/
Cc1ccc2nsnc2c1N,5,7,-14,-5,-1,10,/
Clc1cccc(C2Nc3cccc4cccc(c34)N2)c1Cl,58*,-1,-5,15,29,9,20
CC1C(=O)N2CCCc3cc(S(=O)(=O)N(C)c4ccccc4)cc1c32 (centres undefined),-4,3,-4,4,7,-6,/
Clc1ccc(CN2CCSCC2)c(Cl)c1,2,8,5,-8,11,10,/
Cc1c(Cl)cccc1NS(=O)(=O)c1ccc2c(c1)C1C=CCC1C(c1ccc(C(=O)O)cc1)N2 (centres undefined),38*,/,-22,/,/,/,31
O=C(Nc1nc2ccccc2s1)c1ccccc1,0,2,-1,-4,-14,7,/
COC(=O)C1CN(Cc2cn(Cc3ccc(C)cc3)nn2)CCS(=O)(=O)N1Cc1ccc(OC)cc1 (centres undefined),/,/,/,3,2,2,/
Cc1cc2nc3c(=O)n(C4CCCCC4)c(=O)[nH]c3nc2cc1N,58*,-3,/,12,25,3,28
